Experimental findings from ChEMBL document CHEMBL1154379, “Soluble polyphenols: synthesis and bioavailability of 3,4',5-tri(alpha-D-glucose-3-O-succinyl) resveratrol” (Bioorg Med Chem Lett, 2009) are described below.

Molecules are shown by their SMILES. ≈ marks a conversion by molar mass, not a printed value.

In data set [1] the test system is Rattus norvegicus. Put plainly: AUC in intragastrically dosed rat assessed as resveratrol level at 0.09 mmol/kg after 10 mins. The class given is ADME, organism-based, Plasma. Set-up: time < 0.166667 hr, dose 0.09 mmol/kg, route intragastric. The settings on record: in vivo, po. The method in brief:
(§1)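 Rats received intragastric doses, with the same animals given both resveratrol and the derivative to limit individual variability. Blood was sampled over time. Circulating resveratrol and its sulfate and glucuronide conjugates were identified by HPLC–UV at 320 nm and LC–MS against synthesized phase II metabolite standards, confirmed by enzymatic treatment. Cmax and AUC were taken from concentration–time curves.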

Data set [2] concerns Rattus norvegicus. Put plainly: AUC in intragastrically dosed rat assessed as resveratrol sulfate level at 0.09 mmol/kg after 10 mins. The class given is ADME, organism-based, Plasma. On the set-up: dose 0.09 mmol/kg, time < 0.166667 hr, route intragastric. The settings on record: in vivo, po. Summed up:
as §1

For data set [3], the system named is Rattus norvegicus. Put plainly: AUC in intragastrically dosed rat assessed as resveratrol disulfate level at 0.09 mmol/kg after 10 mins. In kind it is ADME, organism-based, Plasma. On the set-up: time < 0.166667 hr, dose 0.09 mmol/kg, route intragastric. The settings on record: in vivo, po. Summed up: as §1
The test system of data set [4] is Rattus norvegicus. As to the kind of experiment: AUC in intragastrically dosed rat assessed as total metabolite level at 0.09 mmol/kg after 10 mins. In kind it is ADME, organism-based, Plasma. The note with it: in vivo, po. On the set-up: dose 0.09 mmol/kg, time < 0.166667 hr, route intragastric. The method in brief: as §1
Data set [5] in a line: Chemical stability in 1N HCl solution assessed as compound remaining at 37degC. The class given is physicochemical. The note with it: buffer. The method in brief:
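The compound was incubated in 1 N HCl at 37 °C for 6 h and analysed by LC–MS. The amount remaining is expressed as % of the initial molar amount.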

Data set [6] can be described thus: Solubility in water at room temperature. In kind it is physicochemical.
Data set [7] concerns Rattus norvegicus. As to the kind of experiment: AUC in intragastrically dosed rat assessed as resveratrol glucuronide level at 0.09 mmol/kg after 10 mins. The class given is ADME, organism-based, Plasma. Set-up: time < 0.166667 hr, dose 0.09 mmol/kg, route intragastric. The note with it: in vivo, po. The method in brief: as §1
A short description of data set [8]: Cmax in intragastrically dosed rat at 0.09 mmol/kg after 10 mins. In kind it is ADME, organism-based. Set-up: dose 0.09 mmol/kg, route intragastric. The settings on record: in vivo, po. Summed up:
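Rats dosed intragastrically, with the same animals receiving both resveratrol and the glucosylsuccinyl derivative. Blood was sampled over time. Circulating species were identified by HPLC-UV at 320 nm and LC–MS against synthesized phase II metabolite standards (sulfates, glucuronides), with confirmation by enzymatic treatment. Cmax was read from concentration–time curves.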

Data set [9] in a line: Solubility in pH 9 buffer. In kind it is physicochemical.

As to `O=C(CCC(=O)O[C@@H]1[C@@H](O)[C@@H](O)O[C@H](CO)[C@H]1O)Oc1ccc(/C=C/c2cc(OC(=O)CCC(=O)O[C@@H]3[C@@H](O)[C@@H](O)O[C@H](CO)[C@H]3O)cc(OC(=O)CCC(=O)O[C@@H]3[C@@H](O)[C@@H](O)O[C@H](CO)[C@H]3O)c2)cc1`, the AUC in the data set on Rattus norvegicus [1] worked out at 0.2 µM·h; with Rattus norvegicus [2], 3.5 µM·h; in the data set on Rattus norvegicus [3], 27 µM·h; in the data set on Rattus norvegicus [4], 51.8 µM·h; with Rattus norvegicus [7], 21.2 µM·h. In addition, in [5], the Stability is recorded as 80%. The same molecule showed a solubility in [6] of 90 mg/mL (≈ 88.7 mM).

For `Oc1ccc(/C=C/c2cc(O)cc(O)c2)cc1` [RESVERATROL], the AUC came out at 1.1 µM·h in the data set on Rattus norvegicus [1]; 2.4 µM·h in the data set with Rattus norvegicus [2]; 14.4 µM·h in the data set on Rattus norvegicus [3]; 53.4 µM·h with Rattus norvegicus [4]; 35.5 µM·h in the data set on Rattus norvegicus [7]. In data set [8], this molecule displayed a Cmax of 1200 nM.

For `C[C@@H]1O[C@@H](OC[C@H]2O[C@@H](Oc3c(-c4ccc(O)c(O)c4)oc4cc(O)cc(O)c4c3=O)[C@H](O)[C@@H](O)[C@@H]2O)[C@H](O)[C@H](O)[C@H]1O` [RUTIN], the concentration in solution in data set [9] (solubility) was 2.3 mg/mL (≈ 3.77 mM).

The term solubility denotes the dissolved amount per volume that the medium holds. Low values mean a poorly soluble substance, high ones a readily soluble substance. The Cmax is the peak of the concentration-time curve.
